Bioassay records: PubChem, Broad Institute
EWS-Fli block = inhibitors of EWS/Fli oncoprotein transcriptional activity | inhibition, % at 12.6 µM | A673 NR0B1-luciferase reporter, viability-normalised | actives 0.67% (n = 350,000) | AID 651661;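 active = mean inhibition of at least 50% after viability correction, with every replicate also passing that limit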;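 note: firefly luciferase signal divided by Alamar Blue viability fluorescence both relative to DMSO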
FN deposit inh = fibronectin deposition inhibition; actives 0.086% (n = 350,000); AH1F fibroblasts, Alexa488-fibronectin deposition fluorescence, overnight; inhibition, % at 12.6 µM;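 active = mean inhibition across replicates of 30% or more, regardless of how many single replicates reach that level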;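 note: positive control wells lacked labelled fibronectin entirely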
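Material: AH1F fibroblast monolayer depositing Alexa488-labelled fibronectin into matrix / Amount: 10000 AH1F cells per well / Signal: fluorescence 485/525 nm / Medium: DMEM, 2% serum / Compound: single dose, pinned / Incubation: 1 h cell adhesion before compound, then overnight fibronectin incubation / Reagent: Alexa488-FN, 24 nM final / Read-out: inhibition of fibronectin deposition signal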
PGC1a acetyl inh = PGC1a acetylation modulation, inhibitor mode; inhibition, % at 15.6 µM; actives 0.17% (n = 350,000); U2OS PGC1a acetylation, AlphaScreen anti-acetyl-lysine; with virally co-expressed GCN5 acetyltransferase;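 active = every replicate shows inhibition of at least 40%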;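 note: 0% = neutral control wells and 100% = positive control wells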
PAX8 inh HTS = lowers PAX8-driven luciferase in RMG-I cells. RMG-I TPO-luciferase reporter, SteadyGlo, 24 h. inhibition, % at 12.6 µM. actives 1.2% (n = 360,000). AID 652154;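 active = mean replicate inhibition at least 60% with every replicate also reaching 60%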;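 note: luciferase light reporting Pax8 driven TPO promoter activity; plate controls were median of neutral control wells for no effect and mitoxantrone controls for full effect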
Env fusion inh = blocks HIV Env-driven cell-cell fusion | inhibition, % at 12.3 µM | HeLa-JRFL Env/CEM21 cell fusion, luciferase | actives 1.1% (n = 360,000);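 active = mean replicate inhibition score of at least 50 and every replicate individually at or above 50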;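 note: 0% = plate neutral controls and 100% = maraviroc near 300 nM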
FGF22 binding = FGF22 (human) thermal shift binding; Q9HCT0; recombinant FGF22 thermal shift, SYPRO orange fluorescence; percent of sucrose octasulfate shift, DMSO zero; activity (Tm shift, normalised), % at 9.99 µM; actives 1.5% (n = 340,000);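 active = mean Tm shift, scaled 0 neutral to 100 positive control, at about 1.3% or above, every replicate too, limit read from the data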
Target sequence (Q9HCT0 whole entry, looked up): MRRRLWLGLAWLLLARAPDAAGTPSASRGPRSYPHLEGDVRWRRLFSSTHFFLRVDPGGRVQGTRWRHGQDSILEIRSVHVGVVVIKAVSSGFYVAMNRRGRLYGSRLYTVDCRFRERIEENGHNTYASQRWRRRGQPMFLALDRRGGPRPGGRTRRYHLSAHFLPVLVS
* = called active by the depositor; ? = inconclusive; / = no result given; [ ] = another dose, or the depositor's remark. In the library only some 3.1% were active in any assay of this set; here they are far more common.

SMILES	EWS-Fli block	FN deposit inh	PGC1a acetyl inh	PAX8 inh HTS	Env fusion inh	FGF22 binding
COc1ccc(CN(C)C[C@H]2Oc3ccc(NC(=O)CCN4CCOCC4)cc3C(=O)N([C@H](C)CO)C[C@@H]2C)cc1	-3.5	/	-2.8	-1.6	5.7[16.7 µM]	0.5
CC(C)(C)c1ccc(-c2noc(CCC(N)=O)n2)cc1	/	-1.7	-11.4	/	100.1*	/
C[C@@H]1CN([C@@H](C)CO)S(=O)(=O)c2ccc(-c3ccccc3)cc2O[C@H]1CN(C)C(=O)C1CC1	-0.6	-3.4	0.0	/	-3.4[16.7 µM]	/
Cc1ccc(S(=O)(=O)N2CCCCC2)cc1NC(=O)Cn1c(=O)cnc2ccccc21	-10.8	3.7	7.7	-0.4	59.1*	-0.3
C[C@@H]1CN([C@@H](C)CO)C(=O)c2cc(-c3cncnc3)cnc2O[C@@H]1CN(C)C(=O)Cc1cccnc1	-4.0	10.4	-9.7	/	-46.4[16.7 µM]	-0.2
CCNC(=S)Nc1ccc(Cl)cc1	-8.8	1.0	1.1	20.6	5.5	0.3
O=C1CN(Cc2ccccc2)C[C@H]2[C@H](c3ccc(Br)cc3)[C@H](CO)N12	-2.3	/	7.2	1.4	/	0.6
CCCC(=O)Nc1ccc2c(c1)C(=O)NC2=O	-5.7	0.4	-6.4	-5.0	28.3	0.0
COc1ccc(S(=O)(=O)N(C)C[C@@H]2OCCCC[C@@H](C)Oc3ccc(NC(=O)Nc4ccc5c(c4)OCO5)cc3C(=O)N([C@@H](C)CO)C[C@H]2C)cc1	-1.6	/	-5.5	-10.5	16.4[16.7 µM]	-0.2
CCN(C[C@H]1N[C@@](CC)(C(=O)OC)[C@H]2C(=O)N(Cc3ccccc3)C(=O)[C@@H]12)C(=O)c1ccc(C(C)(C)C)cc1	14.2	5.7	/	81.7*	?	0.4
C=CC[C@H](CC(=O)NCCO)C(=O)N[C@@H](COC(=O)[C@@H](CC=C)Cc1ccc(F)cc1)Cc1ccccc1	-6.5	-13.4	4.2	-0.2	79.5*	-0.2
O=C(C1CCC1)N1CC(=O)N2[C@H](CO)[C@H](c3ccc(C#CCc4ccccc4)cc3)[C@H]2C1	-5.4	-4.5	-18.7	82.6*	/	/
O=C(CSc1nc2ncc(Br)cc2[nH]1)c1cccc([N+](=O)[O-])c1	67.5*	/	/	14.6	-14.8	0.2
COc1ccc(/C=N/NC(=O)c2nnn(-c3nonc3N)c2C)cc1OC	-6.7	/	2.6	-6.4	10.9	1.1
CN(C)/C=N/C1=C(C#N)C(c2ccc(Br)cc2)c2ccc3ccccc3c2O1 (centres undefined)	6.1	-3.9	-1.5	-14.3	59.4*	0.1
CCCCC(=O)NC(c1ccc(OC)cc1)c1ccc2cccnc2c1O (centres undefined)	11.3	24.6	/	70.9*	31.3	0.0
C[C@H]1CN([C@@H](C)CO)C(=O)Cc2cc(NC(=O)CCC(F)(F)F)ccc2O[C@@H]1CN(C)Cc1ccccc1	2.6	/	/	-10.2	29.1[16.7 µM]	0.0
CN(C[C@@H](CC1CCCCC1)N(C[C@H](Cc1ccccc1)N(CCc1ccccc1)N=O)N=O)N=O	9.2	-11.5	/	22.0	83.6*	0.3
Cc1noc(C)c1NC(=O)Nc1cccc2c1O[C@@H](CN(C)S(=O)(=O)c1cn(C)cn1)[C@@H](C)CN([C@H](C)CO)C2=O	-0.5	0.9	5.2	/	/	-0.4
C/C(=N\NC(=O)c1cccs1)c1c(O)cc(C)oc1=O	/	-1.8	/	-11.2	-6.4	0.0
CSc1ccc(S(=O)(=O)N2c3ccccc3CC2C)cc1 (centres undefined)	51.0*	11.6	-20.1	43.8	28.8	0.0
CN1/C(=C\C(=O)Nc2ccc(Cl)cc2)C(C)(C)c2ccccc21	-6.2	-15.5	/	9.5	-4.8	43.6*
O=C(COC(=O)c1ccc([N+](=O)[O-])s1)NCCc1ccccc1	/	/	-0.3	/	/	/
C[C@H](CO)N1C[C@H](C)[C@H](CN(C)Cc2ccccc2)Oc2c(NS(=O)(=O)c3ccc(F)cc3)cccc2C1=O	-3.7	/	1.8	1.4	-15.0[16.7 µM]	-0.1
C[C@H](CO)N1C[C@H](C)[C@H](CN(C)Cc2ccc(Cl)c(Cl)c2)Oc2ccc(NC(=O)Nc3ccc(F)cc3)cc2CC1=O	-2.0	8.1	-6.9	5.8	12.4[16.7 µM]	0.2
SMILES	EWS-Fli block	FN deposit inh	PGC1a acetyl inh	PAX8 inh HTS	Env fusion inh	FGF22 binding
O=C(Nc1ccccc1)N1CC(=O)N2[C@H](CO)[C@@H](c3ccc(C#CC4CCCC4)cc3)[C@@H]2C1	0.6	-10.3	/	/	/	/
C[C@H]1CN(C)C(=O)c2ccccc2O[C@@H]1CN(C)C	/	-5.1	/	/	/	/
C=CCC[C@@H](Cc1ccc(F)cc1)C(=O)OC[C@@H](Cc1c[nH]c2ccccc12)NC(=O)[C@H](CC=C)CC(=O)N(CCO)Cc1ccccc1	4.0	-16.6	1.5	101.4*	4.4	-0.2
CCOC(=O)C1=C(C)N(C)C(=S)NC1c1ccc(Cl)cc1 (centres undefined)	10.4	9.4	-14.7	19.8	32.4	0.2
COc1ccccc1C#Cc1ccc([C@H]2[C@@H](C#N)N(C(=O)C3CC3)[C@H]2CO)cc1	-26.0	4.5	-2.3	66.4*	/	-0.3
Cc1cc(C)n2cc(CSc3nncn3C)nc2n1	-1.9	/	3.3	10.9	0.4	43.3*
CN(C)C(=O)[C@@H]1[C@@H](CO)[C@@H]2Cn3c(ccc(C4=CCCC4)c3=O)[C@H]1N2CC1CCCC1	-14.2	/	-3.3	-8.8	-14.6[16.7 µM]	/
CC(=O)c1sc(NC(=O)c2ccc(C)c(C)c2)nc1C	-62.1	/	/	-163.3	-79.0	43.7*
CCCNC(=O)N1[C@H](CNC(=O)CC)[C@H](c2ccc(C3=CCCC3)cc2)[C@@H]1CO	-5.1	-5.0	1.4	6.3	/	-0.2
O=C(NCc1ccco1)c1ccc(S(=O)(=O)N2CCCCCC2)cc1	-7.2	0.7	/	-0.8	-27.4	-0.2
COc1cccc(-c2cc(-c3cccnc3)nc(N)c2C#N)c1	7.1	2.2	-1.3	-3.8	13.3	0.2
CCOC(=O)C1=C(C)NC(SC)=C(C#N)C1CC(C)C (centres undefined)	54.1*	20.6	-4.7	23.4	-40.1	0.2
O=C(N/N=C/c1ccc([N+](=O)[O-])o1)c1ccc(O)cc1	64.6*	-4.0	-64.4	18.9	-0.7	-0.1
O=C(C[C@@H]1CC[C@H]2[C@@H](COC[C@@H](O)CN2CC2CCCCC2)O1)NCc1ccc(F)cc1	69.7*	-4.6	-11.8	-23.2	-0.5[16.7 µM]	-0.5
COc1ccc(S(=O)(=O)Nc2ccc3c(c2)C(=O)N([C@@H](C)CO)C[C@@H](C)[C@H](CN(C)Cc2ccc4c(c2)OCO4)OCCCC[C@@H](C)O3)cc1	-7.7	-4.8	-5.9	1.9	-3.6[16.7 µM]	-0.1
Cc1ccc(S(=O)(=O)N2CC[C@@H]3[C@H](CO)N(C)c4ccc(-c5ccc(C#N)cc5)cc4[C@@H]32)cc1	12.9	5.9	4.7	80.0*	/	-0.1
